The test system of data set [1] is HVA Ca2+ currents in human MRGPRX1-expressing DRG neurons. The class given is cell-based, mouse. To be noted: DRG neurons from MrgprX1 mice.
Data set [2] has as its target T1, human MRGPRX1 (Homo sapiens, UniProt Q96LB2). The class given is cell-based. The following applies: for agonist type at human MRGPRX1: HTS hits, FLIPR calcium 4 Assay Kit; for ligand efficiency (LE): human MRGPRX1 agonists; for fold decrease in agonist potency as compared to 5a: relative to 5a; for agonist activity at MRGPRX1: at concentrations up to 100 μM. In short, it runs like this: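 HEK293 cells stably expressing human MrgprX1 were plated at 25,000 cells/well and grown 2 days. They were loaded with 2 μM Fluo 4AM and 1% Trypan Red in HBSS for 50 min at 37°C, then equilibrated 10 min at room temperature. Serial dilutions in HBSS were added, with BAM 8–22 as positive and HBSS as negative control. FLIPR imaging ran 2 min; read-out was maximum minus minimum fluorescence.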

The target in data set [3] is T2, mouse MRGPRC11 (Mus musculus, UniProt Q8CIP3).
T2 sequence (Q8CIP3 1-322): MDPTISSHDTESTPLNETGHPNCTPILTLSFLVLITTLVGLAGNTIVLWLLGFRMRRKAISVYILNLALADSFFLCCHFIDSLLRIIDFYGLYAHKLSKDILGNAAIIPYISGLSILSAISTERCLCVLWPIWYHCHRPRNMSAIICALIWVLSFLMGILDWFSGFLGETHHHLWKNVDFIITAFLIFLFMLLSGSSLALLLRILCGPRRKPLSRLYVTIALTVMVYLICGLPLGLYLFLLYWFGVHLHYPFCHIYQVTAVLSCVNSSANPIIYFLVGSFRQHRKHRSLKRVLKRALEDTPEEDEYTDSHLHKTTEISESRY
The data set is described as follows: Agonist activity at mouse MRGPRC11. The class given is cell-based. The following applies: even at concentration of 40 μM.

Data set [4] can be described thus: Metabolic stability in mouse liver microsomes. It counts as in vitro ADME. On the technique in general: Liver microsomes are vesicles of endoplasmic reticulum, rich in cytochrome P450 enzymes.
The subject of data set [5] is δ-, μ- and κ-opioid receptors. The data set is described as follows: Selectivity of MRGPRX1 agonists over opioid receptors. The class given is binding. The following applies: MRGPRX1 versus δ-.
The target in data set [6] is T2, mouse MRGPRC11. To be noted: cited from earlier work.
Data set [7] has as its target T1, human MRGPRX1. To be noted: cited from earlier work.
For a further data set, the system named is neuropathic pain. To be noted: rodent models of neuropathic pain; cited from earlier work.
A further data set deals with rat MRGPRC. The following applies: cited from earlier work.
For data set [8], the system named is mechanical and thermal hyperalgesia. The following applies: intrathecal (spinal cord) injection, rats; cited from earlier work.
Data set [9] has the same test system. To be noted: intrathecal (spinal cord) injection, mice; cited from earlier work.

Entries after “also recorded” stand apart in the source; their conditions may differ. Where two headings read alike, the source gives them in different places. Non-standard residues stand in square brackets, D forms with d. Residues, ends and D or L forms follow the SMILES beside them. dPhe(4-guanidino) = N=C(N)Nc1ccc(C[C@@H](N)C(=O)O)cc1

T1 sequence (Q96LB2 whole entry): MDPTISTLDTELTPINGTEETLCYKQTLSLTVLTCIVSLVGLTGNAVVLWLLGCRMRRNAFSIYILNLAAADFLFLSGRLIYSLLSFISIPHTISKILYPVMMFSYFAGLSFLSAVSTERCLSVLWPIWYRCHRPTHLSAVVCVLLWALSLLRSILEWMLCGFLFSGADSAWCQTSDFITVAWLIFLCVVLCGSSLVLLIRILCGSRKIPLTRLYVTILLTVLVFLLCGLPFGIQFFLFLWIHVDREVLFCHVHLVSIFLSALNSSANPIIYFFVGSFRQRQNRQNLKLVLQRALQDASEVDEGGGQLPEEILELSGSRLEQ

With `COc1cc(CNc2ccc(C(=N)N)cc2)ccc1OCc1ccccc1` [Compound 5a, 4-(4-(Benzyloxy)-3-methoxybenzylamino)benzimidamide], the “inhibitory effect on HVA Ca2+ currents” value in data set [1] (bath application of 10 μM) is reported as “inhibited HVA Ca^2+ currents”. Further, on human MRGPRX1 [2], the “agonist type at human MRGPRX1” value is listed as “full agonists” and the “ligand efficiency (LE)” value is 0.32–0.33.
As for `COc1cc(CNc2cccc(C(=N)N)c2)ccc1OCc1ccccc1` [Compound 5b, 3-(4-(Benzyloxy)-3-methoxybenzylamino)benzimidamide], the “fold decrease in agonist potency as compared to 5a” value (“fold decrease in agonist potency” below) at human MRGPRX1 [2] is 6 fold.
As to `COc1cc(CNc2ccccc2C(=N)N)ccc1OCc1ccccc1` [Compound 5c, 2-(4-(Benzyloxy)-3-methoxybenzylamino)benzimidamide], the “inhibitory effect on HVA Ca2+ currents” value in data set [1] (bath application of 10 μM) is “no inhibitory effects”. At human MRGPRX1 [2], the “agonist activity at MRGPRX1” value is given as “negligible agonist activity” and the “fold decrease in agonist potency” value was greater than 100 fold.
For `COc1cc(CNc2ccc(C(=N)N)cc2)ccc1OCc1cccnc1` [Compound 5d, 4-(3-Methoxy-4-(pyridin-3-ylmethoxy)benzylamino)benzimidamide], the “fold decrease in agonist potency” value at human MRGPRX1 [2] turned out to be 10 fold.
Consider `CCCCS(=O)(=O)Nc1cc(C)ccc1Oc1ccc(C(=N)N)cc1` [Compound 11a, 4-(2-(Butylsulfonamido)-4-methylphenoxy)benzimidamide], for which, at human MRGPRX1 [2], the “agonist type at human MRGPRX1” value is on record as “full agonists” and the “ligand efficiency (LE)” value is reported as 0.32–0.33.
Take `COc1ccccc1S(=O)(=O)Nc1ccc(C)cc1Oc1ccc2c(N)nccc2c1` [Compound 16, N-(2-(1-Aminoisoquinolin-6-yloxy)-4-methylphenyl)-2-methoxybenzenesulfonamide]: at mouse MRGPRC11 [3], the “activity against mouse MRGPRC11” value is “inactive”. Moreover, the half-life in [4] is less than 15 min. Further, the “selectivity over all three opioid receptors” value in data set [5] is recorded as no less than 50 fold.
Consider `COc1ccccc1S(=O)(=O)Nc1ccc(C)cc1Oc1ccc2sc(N)nc2c1` [Compound 19, N-(2-(2-Aminobenzo[d]thiazol-5-yloxy)-4-methylphenyl)-2-methoxybenzenesulfonamide], for which the “agonist activity at MRGPRX1” value at human MRGPRX1 [2] is on record as “negligible agonist activity; also recorded: no agonist activity”.
As for `NC(=O)[C@H](Cc1ccccc1)NC(=O)[C@H](N)Cc1ccc(N=C(N)N)cc1` [JHU-58] (H-[dPhe(4-guanidino)]-Phe-NH2), the “agonist activity at mouse MRGPRC11” value at mouse MRGPRC11 [6] is reported as “full agonist activity”. Moreover, the “agonist activity at human MRGPRX1” value on human MRGPRX1 [7] (introduction) is recorded as “negligible agonist activity”. Moreover, the “analgesic effects” value in the data set on neuropathic pain was “exhibits analgesic effects”. For the same molecule, the “agonist activity at rat MRGPRC” value in the data set with rat MRGPRC is “full agonist activity”.
With BAM8-22, the “inhibitory effect on HVA Ca2+ currents” value in data set [1] (bath application of 5 μM) is “inhibited HVA Ca^2+ currents”. Further, the “agonist activity at mouse MRGPRC11” value at mouse MRGPRC11 [6] is reported as “full agonist activity”. Besides, the “agonist activity at human MRGPRX1” value at human MRGPRX1 [7] is “full agonist activity”. Moreover, the “effect on mechanical and thermal hyperalgesia” value is “attenuate both mechanical and thermal hyperalgesia” in data set [8]; “attenuate both mechanical and thermal hyperalgesia” in data set [9]. Also, in the data set with rat MRGPRC, the “agonist activity at rat MRGPRC” value is on record as “full agonist activity”.

One may read the half-life as the time in which the quantity being followed falls by half.

The values are drawn from PMC10079166 (Journal of medicinal chemistry, 2019).
